Source: PubChem
S100A4 MyoIIA = inhibitors of human S100A4 binding to myosin IIA peptide; P26447; S100A4/TAMRA-MyoIIA peptide fluorescence polarization; inhibition, % at 10.7 µM; hit rate 0.14% among 360,000;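 active means mean inhibition of at least 70% across replicates, with every replicate also reaching that level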
Target sequence (P26447 whole entry, looked up): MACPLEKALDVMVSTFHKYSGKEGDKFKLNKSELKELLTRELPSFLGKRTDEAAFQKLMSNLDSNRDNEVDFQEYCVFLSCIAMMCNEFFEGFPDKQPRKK
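assay system = human S100A4 monomer with TAMRA-labelled myosin IIA peptide | also added = labelled myosin peptide probe, 5 nM | incubation = 5 min between mix addition and reading | control set = DMSO and TFP controls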
ERAP1 HTS inh = inhibitors of human ERAP1 aminopeptidase | Q9NZ08 | recombinant ERAP1, Leu-AMC fluorescence, 60 min | inhibition, % at 10.7 µM | hit rate 0.15% among 340,000 | AID 652197;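 active means mean replicate inhibition of at least 30%, or all replicates individually reaching that 30% level; inactive means mean below 30% and not every replicate reaching it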;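 further: 0% = neutral control wells and 100% = L-leucinethiol positive control wells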
Ecoli rRNA inh = inhibitors of bacterial rRNA selective over humanized ribosomes. E. coli WT GFP vs humanized-ribosome RFP mutants, fluorescence, 24 h; active compounds read low; DMSO median 0, no signal -100. hit rate 1.6% among 350,000. GFP signal change (wild-type ribosome), % (concentration not given with the values). AID 720706;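 active means significant combined selectivity score with lowered wild-type GFP, culture density cut under 30%, mutant RFP and density less affected; inactive means any of these conditions unmet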
CFTR F508del cor = CFTR F508del correction in bronchial cells | CFBE cells, YFP halide quenching; stimulated with forskolin plus potentiator P3; % fluorescence drop versus neutral controls | activity (quench increase), % at 7.58 µM | hit rate 0.36% among 350,000;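 active means mean added fluorescence quench of at least 8% versus neutral control, with both replicates also reaching 8%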;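 further: cells transiently co-express mutant CFTR-F508del with the halide-sensitive YFP; corrector assay measuring rescue of mutant channel to the surface after 24 h compound exposure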
SIRT5 block = sirtuin-5 (human) deacylase inhibition; Q9NXA8; Purified SirT5, succinyl-peptide AMC, trypsin-coupled fluorescence; inhibition, % at 15 µM; hit rate 1.1% among 330,000; AID 652115; in the data active means inhibition above about 15%
Target sequence (Q9NXA8 whole entry, looked up): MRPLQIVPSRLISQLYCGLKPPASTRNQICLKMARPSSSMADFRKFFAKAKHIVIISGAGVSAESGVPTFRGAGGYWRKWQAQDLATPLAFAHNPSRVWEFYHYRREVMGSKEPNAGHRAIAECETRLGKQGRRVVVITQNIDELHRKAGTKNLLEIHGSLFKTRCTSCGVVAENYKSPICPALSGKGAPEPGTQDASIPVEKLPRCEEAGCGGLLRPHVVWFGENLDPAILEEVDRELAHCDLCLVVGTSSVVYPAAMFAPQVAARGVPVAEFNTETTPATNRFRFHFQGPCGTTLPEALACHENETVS
The depositor's hits bear a star; . = no result shown. Only some compounds are listed: those with a hit (about 3.1% of all), similar ones and a draw of the others.

SMILES	S100A4 MyoIIA	ERAP1 HTS inh	Ecoli rRNA inh	CFTR F508del cor	SIRT5 block
Cc1onc(-c2ccccc2)c1C(=O)NNC(=S)NC(=O)c1ccc2c(c1)OCO2	-3	0	-40*	1	1
C=CCS(=O)(=O)N1CCCC(N(C)CCc2ccc(OC)c(OC)c2)C1 (stereo not given)	-4	-1	16	-2	0
O=C(Nc1ccccc1C(=O)N1CCOCC1)c1cc2ccccc2o1	-6	-2	5	-11	30*
CC(C)(C)[C@@H]1C=C(C(=O)Nc2ccccc2)O[C@H](OCc2ccc(CO)cc2)C1	98*	-3	-6	0	.
C[C@@H]1CN([C@H](C)CO)C(=O)c2cccc(NC(=O)Nc3cccc4ccccc34)c2O[C@@H]1CN(C)C	-17	-3	-1	-3	-2
COCC(=O)Nc1ccc2c(c1)[C@H]1C[C@@H](CC(=O)N3CCOCC3)O[C@@H](CO)[C@H]1O2	3	4	3	0	-1
CCC(=O)N(C)C[C@@H]1Oc2cc(C#CC3CC3)ccc2S(=O)(=O)N([C@H](C)CO)C[C@H]1C	-3	2	-28	0	-2
O=C(COC(=O)/C=C/c1cccc(Cl)c1)Nc1cccc(S(=O)(=O)NC2=NCCC2)c1	-6	1	-4	0	-8
CC(C)C[C@H]1CN(CCCC[C@@H]2CNC(=O)C(=O)N2Cc2ccccc2)C(=O)C(=O)N1Cc1ccccc1	90*	-1	1	-4	-1
COc1ccc(S(=O)(=O)Nc2ccc3c(c2)C(=O)N([C@@H](C)CO)C[C@H](C)[C@@H](CN(C)S(=O)(=O)c2ccccc2)OCCCC[C@H](C)O3)cc1	4	2	-3	3	14
O=C(Nc1ccc(F)c(F)c1)c1ccc(F)c(S(=O)(=O)N2CCC3(CC2)OCCO3)c1	1	-1	-27*	-1	-1
C[C@H](CO)N1C[C@H](C)[C@@H](CN(C)Cc2ccccn2)Oc2cc(-c3ccc(C#N)cc3)ccc2S1(=O)=O	.	.	-10	-3	.
CCN(CC(=O)Nc1ccc(OC)cc1)CC(=O)Nc1ccc(Br)cc1F	1	3	-15	1	3
CCC(=O)N(C)C[C@H]1Oc2cc(-c3cccc(OC)c3)ccc2S(=O)(=O)N([C@H](C)CO)C[C@H]1C	3	2	-9	-1	-3
O=C(Nc1ccc(F)cc1)N1CCCCN2[C@H](C1)[C@H](c1ccc(-c3ccccc3F)cc1)[C@@H]2CO	-8	1	.	1	18*
O=C(OCC(=O)N1CCN(C(=O)c2ccco2)CC1)c1ccccc1	-6	-4	2	2	-2
COc1ccc(CN(C)C[C@H]2Oc3ccc(NC(=O)Cn4cnnn4)cc3CC(=O)N([C@H](C)CO)C[C@@H]2C)cc1	-4	1	0	-1	2
CN(C)C(=O)[C@H]1[C@H](CO)[C@H]2Cn3c(ccc(-c4ccncc4)c3=O)[C@@H]1N2CC1CC1	-24	6	4	.	-7
COc1cc(CNC(=O)Nc2nc(C(N)c3ccccc3)cs2)cc(OC)c1OC (stereo not given)	4	0	5	-1	21*
O=S(=O)(N[C@H]1CC[C@@H](CCn2cc(C3(O)CCCC3)nn2)O[C@@H]1CO)c1ccccc1	-10	-1	1	-1	-1
CC(C)(C)OC(=O)N1CCC[C@H]1c1nnc(SCc2cccc(Cl)c2)o1	2	-5	-1	0	23*
COc1ccccc1S(=O)(=O)N1CC[C@@H]2[C@H]1c1cc(-c3ccccc3)ccc1N(C)[C@H]2CO	-2	-2	3	0	2
CCOC(=O)c1c(N)sc(C(O)(C(F)(F)F)C(F)(F)F)c1-c1ccc(OC)cc1OC	2	0	-27*	2	0
CCC(=O)Nc1ccc2c(c1)OC[C@H](C)N(Cc1ccncc1)C[C@H](C)[C@@H](OC)CN(C)C2=O	1	-5	-2	1	4
Cc1c(C)c2ccc(O)c(CN3CCCC3)c2oc1=O	0	51*	5	-1	-117
SMILES	S100A4 MyoIIA	ERAP1 HTS inh	Ecoli rRNA inh	CFTR F508del cor	SIRT5 block
C[C@@H]1CN([C@H](C)CO)C(=O)c2cc(NS(C)(=O)=O)ccc2O[C@@H]1CN(C)S(=O)(=O)c1cn(C)cn1	5	1	3	-1	-10
CCn1c(C)[n+](CC)c2ccc(S(=O)(=O)NC)cc21	-2	59*	17	-2	0
O=C(NC(=S)NNC(=O)c1ccccc1F)c1cccnc1	0	2	-19*	.	2
O=C1c2ccccc2C(c2nnnn2Cc2ccccc2)N1CCc1ccc(O)cc1 (stereo not given)	2	.	-28*	-1	-2
COc1ccc(NC(=S)NC(=O)/C=C/c2ccco2)cc1	-14	3	-9	0	0
Cc1cccc(NC(=O)c2nc[nH]c2C(=O)NC[C@H](C)O)c1	9	16	-6	4	27*
Cc1cc(C(=O)Nc2ccc3c(c2)C(=O)N(C)[C@@H]2CC[C@@H](CC(=O)N[C@@H](C)c4ccccc4)O[C@@H]2CO3)no1	7	-4	0	-1	-3
CNC[C@@H]1Oc2cc(C#CC3(O)CCCC3)ccc2S(=O)(=O)N([C@@H](C)CO)C[C@@H]1C	-8	0	3	-1	3
C[C@H]1CN([C@@H](C)CO)C(=O)c2cccc(NS(=O)(=O)c3cccs3)c2O[C@H]1CN(C)C	0	2	3	-1	-2
Cc1cccc(Cl)c1NC(=O)NCCCN1CCCCC1C (stereo not given)	1	-6	6	0	23*
CO[C@@H]1CN(C)C(=O)c2ccc(NC(C)=O)cc2OC[C@H](C)N(CC2CC2)C[C@H]1C	-6	3	3	4	3
COc1ccc(C2=NN(C(=O)CCC(=O)O)C(c3ccc(OC)cc3)C2)cc1 (stereo not given)	4	-4	-2	.	21*
CCOC(=O)c1cc(OC(=O)c2cccs2)n(-c2ccccc2)n1	-4	3	-18*	-4	4
CC1Cc2ccccc2N1C(=O)CSc1nc(-c2ccccc2)cs1 (stereo not given)	-4	-2	-16	1	1
